ChEMBL document CHEMBL4004831, “Naphthalene diimide-polyamine hybrids as antiproliferative agents: Focus on the architecture of the polyamine chains” (Eur J Med Chem, 2017)
In brackets after ≈: the same amount, converted by molar mass. Activity calls are given as the source filed them. The rule behind the calls is not given here.

How the values were obtained:
[1] = system: NCI-H460; experiment: Growth inhibition of human NCI-H460 cells incubated for 48 hrs by sulforhodamine B assay; type: functional; details: NCI-H460, 48 h
[2] = system: NCI-H23; experiment: Growth inhibition of human NCI-H23 cells incubated for 48 hrs by sulforhodamine B assay; type: functional; details: NCI-H23, 48 h
[3] = system: MOLT-4; experiment: Growth inhibition of human MOLT4 cells incubated for 48 hrs by sulforhodamine B assay; type: functional; details: MOLT-4, 48 h
[4] = system: NCI-H322M; experiment: Growth inhibition of human NCI-H322M cells incubated for 48 hrs by sulforhodamine B assay; type: functional
[5] = system: SF-268; experiment: Growth inhibition of human SF268 cells incubated for 48 hrs by sulforhodamine B assay; type: functional; details: SF-268, 48 h
[6] = system: TK-10; experiment: Growth inhibition of human TK10 cells incubated for 48 hrs by sulforhodamine B assay; type: functional; details: TK-10, 48 h
[7] = system: CAKI-1; experiment: Growth inhibition of human Caki1 cells incubated for 48 hrs by sulforhodamine B assay; type: functional; details: CAKI-1, 48 h
[8] = system: UACC-257; experiment: Growth inhibition of human UACC257 cells incubated for 48 hrs by sulforhodamine B assay; type: functional; details: UACC-257, 48 h
[9] = system: COLO 205; experiment: Growth inhibition of human COLO205 cells incubated for 48 hrs by sulforhodamine B assay; type: functional; details: COLO 205, 48 h
[10] = system: T47D; experiment: Growth inhibition of human T47D cells incubated for 48 hrs by sulforhodamine B assay; type: functional
[11] = system: EKVX; experiment: Growth inhibition of human EKVX cells incubated for 48 hrs by sulforhodamine B assay; type: functional
[12] = target: T1, DNA topoisomerase 2-alpha (Homo sapiens, UniProt P11388); experiment: Inhibition of human topoisomerase-2alpha-mediated relaxation of supercoiled pBR322 DNA after 1 hr by ethidium bromide staining based agarose gel electrophoresis
How it was run: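 Supercoiled pBR322 was incubated with compound (0.5–100) and 1 U human topoisomerase IIα in enzyme buffer for 1 h at 37 °C. Reactions were stopped with Tris/EDTA/NaCl loading buffer (pH 8.0) and run on 1% agarose in TAE with 0.1% SDS (4.9 V/cm, 90 min), then stained with ethidium bromide. IC50 is the concentration reducing relaxation activity by 50%.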

[13] = system: 786-0; experiment: Growth inhibition of human 786-0 cells incubated for 48 hrs by sulforhodamine B assay; type: functional; details: 786-0, 48 h
[14] = system: BT-549; experiment: Growth inhibition of human BT549 cells incubated for 48 hrs by sulforhodamine B assay; type: functional; details: BT-549, 48 h
[15] = system: HCT-15; experiment: Growth inhibition of human HCT15 cells incubated for 48 hrs by sulforhodamine B assay; type: functional; details: HCT-15, 48 h
[16] = system: HOP-62; experiment: Growth inhibition of human HOP62 cells incubated for 48 hrs by sulforhodamine B assay; type: functional; details: HOP-62, 48 h
[17] = system: SK-OV-3; experiment: Growth inhibition of human SKOV3 cells incubated for 48 hrs by sulforhodamine B assay; type: functional; details: SK-OV-3, 48 h
[18] = system: Thermus aquaticus; experiment: Inhibition of Thermus aquaticus DNA polymerase-mediated amplification of fragment of pBR322 by PCR
How it was run: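 PCR amplification of a pBR322 fragment by Taq polymerase with increasing compound (0.25–40) for 25 cycles: 94 °C, 58 °C and 72 °C, 30 s each. Products were run on 2% agarose in 0.5X TBE (4.2 V/cm, 1.5 h) and stained with ethidium bromide. IC50 is the concentration halving activity; MIC is the lowest concentration that suppresses activity.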

[19] = system: U-251; experiment: Growth inhibition of human U251 cells incubated for 48 hrs by sulforhodamine B assay; type: functional; details: U-251, 48 h
[20] = system: NCI-H522; experiment: Growth inhibition of human NCI-H522 cells incubated for 48 hrs by sulforhodamine B assay; type: functional; details: NCI-H522, 48 h
[21] = system: Jurkat; experiment: Induction of apoptosis in human Jurkat T cells at 6.4 uM after 24 hrs by annexin V-phycoerythrin/7-AAD staining based flow cytometry (reference value: 5.8 to 6.6%); type: functional
[22] = system: Jurkat; experiment: Cell cycle arrest in human Jurkat T cells assessed as accumulation at G0/G1 phase at 3.2 uM after 24 hrs by propidium iodide staining based flow cytometry (reference value: 62.7 to 68.6%); type: functional
[23] = system: Escherichia coli; experiment: Binding affinity to Escherichia coli supercoiled pBR322 DNA assessed as DNA intercalation up to 100 uM by agarose gel electrophoresis
How it was run: (§1)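 Supercoiled pBR322 mixed with ligand (0–100 µM) in 10 mM Tris, 50 mM KCl with no enzyme, then run on agarose gel. Shift in electrophoretic mobility was read as intercalation/binding.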

[24] = target: Telomerase reverse transcriptase (Homo sapiens) (UniProt O14746); experiment: Inhibition of telomerase activity in human HeLa cells using 5'AATCCGTCGAGCAGAGTT3' as substrate after 30 mins by Sybr green1 staining based TRAP-PCR method; type: cell-based
[25] = system: Jurkat; experiment: Cell cycle arrest in human Jurkat T cells assessed as accumulation at G2/M phase at 3.2 uM after 24 hrs by propidium iodide staining based flow cytometry (reference value: 17.1 to 20.8%); type: functional
[26] = system: Jurkat; experiment: Induction of apoptosis in human Jurkat T cells assessed as PARP cleavage at 3.2 uM after 24 hrs by flow cytometry (reference value: 4.8%); type: functional
[27] = system: Escherichia coli; experiment: Binding affinity to Escherichia coli supercoiled pBR322 DNA up to 100 uM by agarose gel electrophoresis; how it was run: as §1
[28] = system: Jurkat; experiment: Induction of apoptosis in human Jurkat T cells assessed as caspase3 activation at 1.6 uM after 24 hrs by colorimetric assay relative to control; type: functional
How it was run: (§2)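 Jurkat cells were treated 24 h (0–6.4), and 3×10^6 cells were washed in PBS and lysed 10 min on ice. Cleared lysate was incubated 2 h at 37 °C in the dark with 10 mM DTT buffer and DEVD-pNA substrate. Absorbance at 405 nm was read against a no-substrate blank and expressed as fold over untreated cells. Valinomycin for 1 h was the positive control; three experiments.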

[29] = system: Jurkat; experiment: Induction of apoptosis in human Jurkat T cells assessed as caspase3 activation at 6.4 uM after 24 hrs by colorimetric assay relative to control; type: functional; how it was run: as §2
[30] = target: T1, DNA topoisomerase 2-alpha; experiment: Poison activity at human topoisomerase-2alpha assessed as stabilization of DNA-enzyme cleavage complex at 0.5 to 100 uM using supercoiled pBR322 DNA as substrate after 1 hr by ethidium bromide staining based agarose gel electrophoresis
How it was run: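 Cleavage-complex test: supercoiled pBR322 was exposed to compound (0.5–100) with 5 U human topoisomerase IIα for 1 h at 37 °C. Products were run on 1% agarose in TAE with 0.1% SDS (4.9 V/cm, 90 min) and stained with ethidium bromide, with nicked and linearized pBR322 as markers.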

[31] = system: Jurkat; experiment: Induction of apoptosis in human Jurkat T cells at 3.2 uM after 24 hrs by annexin V-phycoerythrin/7-AAD staining based flow cytometry (reference value: 5.8 to 6.6%); type: functional

T1 sequence (P11388 whole entry): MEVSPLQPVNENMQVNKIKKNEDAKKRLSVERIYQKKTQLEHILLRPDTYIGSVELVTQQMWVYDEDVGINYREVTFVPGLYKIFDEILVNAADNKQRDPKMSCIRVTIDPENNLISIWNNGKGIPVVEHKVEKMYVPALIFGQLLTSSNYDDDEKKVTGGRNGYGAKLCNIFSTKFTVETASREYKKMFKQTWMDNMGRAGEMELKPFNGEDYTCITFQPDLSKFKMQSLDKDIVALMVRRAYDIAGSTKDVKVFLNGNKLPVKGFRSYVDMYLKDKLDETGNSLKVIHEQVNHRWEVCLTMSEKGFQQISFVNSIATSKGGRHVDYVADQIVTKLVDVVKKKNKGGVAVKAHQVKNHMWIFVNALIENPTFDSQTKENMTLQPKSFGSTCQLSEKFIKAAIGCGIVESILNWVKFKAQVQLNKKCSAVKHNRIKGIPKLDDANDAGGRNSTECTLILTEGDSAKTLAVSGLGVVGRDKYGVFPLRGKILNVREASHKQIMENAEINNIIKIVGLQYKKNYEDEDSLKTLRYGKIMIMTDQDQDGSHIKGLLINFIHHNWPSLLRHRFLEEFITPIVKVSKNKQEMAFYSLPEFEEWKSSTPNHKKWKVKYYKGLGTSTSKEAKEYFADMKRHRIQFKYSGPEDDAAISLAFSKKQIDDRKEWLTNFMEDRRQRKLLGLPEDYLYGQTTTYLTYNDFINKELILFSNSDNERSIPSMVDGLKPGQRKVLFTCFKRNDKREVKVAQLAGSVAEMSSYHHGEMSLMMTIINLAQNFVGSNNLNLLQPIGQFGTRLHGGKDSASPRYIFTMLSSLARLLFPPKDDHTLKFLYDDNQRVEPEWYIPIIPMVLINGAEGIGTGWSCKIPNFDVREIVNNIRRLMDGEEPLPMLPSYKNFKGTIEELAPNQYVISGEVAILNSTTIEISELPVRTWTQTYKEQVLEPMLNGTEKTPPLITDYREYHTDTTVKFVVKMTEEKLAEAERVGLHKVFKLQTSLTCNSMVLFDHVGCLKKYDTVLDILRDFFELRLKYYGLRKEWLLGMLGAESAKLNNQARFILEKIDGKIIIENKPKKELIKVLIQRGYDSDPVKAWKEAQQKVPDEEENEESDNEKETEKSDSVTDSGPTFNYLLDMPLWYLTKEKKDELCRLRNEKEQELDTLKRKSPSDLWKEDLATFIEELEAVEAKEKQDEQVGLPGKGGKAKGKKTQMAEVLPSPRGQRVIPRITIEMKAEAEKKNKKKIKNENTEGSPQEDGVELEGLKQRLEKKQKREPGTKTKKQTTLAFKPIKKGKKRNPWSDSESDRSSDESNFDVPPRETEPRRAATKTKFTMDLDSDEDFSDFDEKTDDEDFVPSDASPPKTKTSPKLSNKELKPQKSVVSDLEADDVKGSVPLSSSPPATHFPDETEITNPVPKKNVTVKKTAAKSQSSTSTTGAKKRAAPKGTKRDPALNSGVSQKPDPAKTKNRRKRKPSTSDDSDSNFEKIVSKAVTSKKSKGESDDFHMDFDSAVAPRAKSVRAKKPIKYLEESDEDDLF
Chain of Telomerase reverse transcriptase (Homo sapiens) (O14746 whole entry): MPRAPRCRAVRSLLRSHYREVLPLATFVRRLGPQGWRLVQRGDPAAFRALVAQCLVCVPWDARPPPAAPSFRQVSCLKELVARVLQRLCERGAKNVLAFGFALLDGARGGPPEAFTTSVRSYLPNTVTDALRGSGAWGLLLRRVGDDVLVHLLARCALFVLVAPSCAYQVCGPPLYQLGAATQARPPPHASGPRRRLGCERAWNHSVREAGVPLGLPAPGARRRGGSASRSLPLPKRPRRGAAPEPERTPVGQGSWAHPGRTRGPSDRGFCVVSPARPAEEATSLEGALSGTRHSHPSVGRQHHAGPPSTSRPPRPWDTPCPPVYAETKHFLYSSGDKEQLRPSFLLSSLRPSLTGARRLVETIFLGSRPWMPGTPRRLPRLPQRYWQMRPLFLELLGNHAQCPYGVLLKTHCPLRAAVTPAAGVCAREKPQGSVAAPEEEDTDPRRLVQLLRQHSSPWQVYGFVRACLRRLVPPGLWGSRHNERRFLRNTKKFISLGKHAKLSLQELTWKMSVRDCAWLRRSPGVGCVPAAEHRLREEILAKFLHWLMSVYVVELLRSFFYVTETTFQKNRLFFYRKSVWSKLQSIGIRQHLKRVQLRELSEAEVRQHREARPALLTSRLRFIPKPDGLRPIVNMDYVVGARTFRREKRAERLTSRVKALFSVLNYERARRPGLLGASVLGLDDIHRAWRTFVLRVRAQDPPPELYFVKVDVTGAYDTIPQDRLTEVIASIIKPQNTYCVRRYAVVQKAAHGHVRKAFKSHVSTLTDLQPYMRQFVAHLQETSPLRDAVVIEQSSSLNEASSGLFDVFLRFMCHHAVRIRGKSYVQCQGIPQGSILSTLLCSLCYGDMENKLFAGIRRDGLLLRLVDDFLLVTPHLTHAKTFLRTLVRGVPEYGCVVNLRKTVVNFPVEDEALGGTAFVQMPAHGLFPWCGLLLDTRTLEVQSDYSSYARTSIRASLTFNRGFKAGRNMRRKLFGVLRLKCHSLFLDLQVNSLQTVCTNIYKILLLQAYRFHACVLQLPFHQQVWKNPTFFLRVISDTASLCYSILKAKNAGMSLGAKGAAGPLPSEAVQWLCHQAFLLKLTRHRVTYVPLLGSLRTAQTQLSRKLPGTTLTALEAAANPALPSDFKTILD

SMILES	GI50 [1]	GI50 [2]	GI50 [3]	GI50 [4]	GI50 [5]	GI50 [6]	GI50 [7]	GI50 [8]	GI50 [9]	GI50 [10]	GI50 [11]	IC50 [12]	GI50 [13]	GI50 [14]	GI50 [15]	GI50 [16]	GI50 [17]	MIC [18]	GI50 [19]	GI50 [20]	other results
COc1ccccc1CNCCCN1C(=O)c2ccc3c4c(ccc(c24)C1=O)C(=O)N(CCCOCCCCOCCCN)C3=O	657 nM	605 nM	546 nM	1900 nM	1430 nM	1970 nM	1830 nM	283 nM	233 nM	976 nM	1180 nM	5500 nM	1530 nM	1950 nM	550 nM	2660 nM	2360 nM	1 µM (≈ 0.631 µg/mL)	1240 nM	919 nM	
COc1ccccc1CNCCCN1C(=O)c2ccc3c4c(ccc(c24)C1=O)C(=O)N(CCCNCCCN)C3=O	154 nM	318 nM	194 nM	1070 nM	410 nM	1610 nM	828 nM	625 nM	457 nM	793 nM	1020 nM	1500 nM	715 nM	1440 nM	887 nM	466 nM	1040 nM	0.25 µM (≈ 0.139 µg/mL)	108 nM	572 nM	Activity [21]: 14.5%; Activity [22]: 56.1%; Activity [23]: Active; inhibition [24]: inactive; Activity [25]: 27.8%; Activity [26]: 7.2%
CNCCCNCCCN1C(=O)c2ccc3c4c(ccc(c24)C1=O)C(=O)N(CCCNCc1ccccc1OC)C3=O	429 nM	1260 nM	534 nM	2220 nM	1030 nM	2580 nM		1350 nM	498 nM	1250 nM			1270 nM	5030 nM	2360 nM	1240 nM	2950 nM		1610 nM	1230 nM	
COc1ccccc1CNCCCN1C(=O)c2ccc3c4c(ccc(c24)C1=O)C(=O)N(CCCN)C3=O	524 nM	1340 nM	433 nM	1660 nM	1230 nM	1640 nM	1760 nM	424 nM	570 nM	1170 nM			1940 nM	1660 nM	1410 nM	1240 nM	2670 nM		1590 nM	1570 nM	
COc1ccccc1CNCCCN1C(=O)c2ccc3c4c(ccc(c24)C1=O)C(=O)N(CCCNCCCCNCCCN)C3=O	311 nM	356 nM	584 nM	1210 nM	338 nM	422 nM	2610 nM	176 nM	168 nM	214 nM	1400 nM	2200 nM	1170 nM	1710 nM	1740 nM	664 nM	2110 nM	0.25 µM (≈ 0.157 µg/mL)	328 nM	180 nM	
COc1ccccc1CNCCCN1C(=O)c2ccc3c4c(ccc(c24)C1=O)C(=O)N(CCCNCCNCCCN)C3=O	2080 nM	1720 nM	173 nM		2100 nM	6650 nM	21700 nM	2530 nM		1510 nM	4170 nM			2580 nM	12200 nM	2460 nM	4040 nM		1170 nM	1220 nM	
CNCCCNCCCCNCCCN1C(=O)c2ccc3c4c(ccc(c24)C1=O)C(=O)N(CCCNCc1ccccc1OC)C3=O	2530 nM	2990 nM	5210 nM	2210 nM	3510 nM	4080 nM	2250 nM	1250 nM	1380 nM	342 nM			3360 nM	3400 nM	4270 nM	2330 nM	6190 nM		3240 nM	5620 nM	
COc1ccccc1CNCCCN1C(=O)c2ccc3c4c(ccc(c24)C1=O)C(=O)N(CCCCNCCCN)C3=O	767 nM	747 nM	939 nM	2140 nM	1660 nM	2620 nM	13200 nM	916 nM	690 nM	1300 nM	2060 nM	7000 nM	2280 nM	2230 nM	4460 nM	2980 nM	4030 nM	0.5 µM (≈ 0.286 µg/mL)	787 nM	1460 nM	Activity [27]: Active; inhibition [24]: inactive
COc1ccccc1CNCCCN1C(=O)c2ccc3c4c(ccc(c24)C1=O)C(=O)N(CCCNCCCCN)C3=O	313 nM	193 nM	302 nM		268 nM		198 nM	163 nM	110 nM	215 nM	866 nM	8100 nM	616 nM	1180 nM	165 nM	290 nM	290 nM	0.5 µM (≈ 0.286 µg/mL)	173 nM	172 nM	fold change (FC) [28]: 2.6; fold change (FC) [29]: 5.6; Activity [21]: 22.2%; Activity [22]: 59.7%; Activity [23]: Active; inhibition [24]: inactive; Activity [25]: 20.8%; Activity [30]: inactive; Activity [31]: 17.9%; Activity [26]: 16.6%
